Measurements taken from ChEMBL document CHEMBL4033785, “Increased Potency and Selectivity for Group III Metabotropic Glutamate Receptor Agonists Binding at Dual sites” (J Med Chem, 2018).
Calls of active or inactive are those of the source. No cut-off for these calls is given here.

Experiments:
[1] = target: T1, Metabotropic glutamate receptor 8 (Homo sapiens, UniProt O00222); experiment: Agonist activity at mGlu8 (unknown origin) expressed in HEK293 cells coexpressing chimeric Gq/i protein assessed as [3H]inositol phosphate accumulation after 30 mins by scintillation and luminescence counting method; type: functional, cell-based
Method in brief: (§1)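 Receptor transiently co-expressed in HEK293 cells (electroporation) with chimeric G-protein and glutamate transporter EAAT3. Cells labelled overnight with 3H-myoinositol, stimulated with agonist 30 min, lysed 1 h in cold 0.1 M formic acid. 3H-IP isolated on Dowex ion exchange and counted. IP expressed relative to IP plus membrane radioactivity. Points in triplicate; EC50 from Hill-equation fit.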

[2] = target: T2, Metabotropic glutamate receptor 6 (Homo sapiens, UniProt O15303); experiment: Agonist activity at mGlu6 (unknown origin) expressed in HEK293 cells coexpressing chimeric Gq/i protein assessed as [3H]inositol phosphate accumulation after 30 mins by scintillation and luminescence counting method; type: functional, cell-based; method in brief: as §1
[3] = target: T3, Metabotropic glutamate receptor 4 (Homo sapiens, UniProt Q14833); experiment: Agonist activity at mGlu4 (unknown origin) expressed in HEK293 cells coexpressing chimeric Gq/i protein assessed as increase in intracellular calcium accumulation by Fluo-4 AM dye based fluorescence assay; type: functional, cell-based
[4] = target: T1, Metabotropic glutamate receptor 8; experiment: Agonist activity at mGlu8 (unknown origin) expressed in HEK293 cells coexpressing chimeric Gq/i protein assessed as increase in intracellular calcium accumulation by Fluo-4 AM dye based fluorescence assay; type: functional, cell-based
[5] = target: T2, Metabotropic glutamate receptor 6; experiment: Agonist activity at mGlu6 (unknown origin) expressed in HEK293 cells coexpressing chimeric Gq/i protein assessed as increase in intracellular calcium accumulation by Fluo-4 AM dye based fluorescence assay; type: functional, cell-based
[6] = target: T4, Metabotropic glutamate receptor 7 (Homo sapiens, UniProt Q14831); experiment: Agonist activity at mGlu7 (unknown origin) expressed in HEK293 cells coexpressing chimeric Gq/i protein assessed as increase in intracellular calcium accumulation by Fluo-4 AM dye based fluorescence assay; type: functional, cell-based
[7] = organism: Homo sapiens; experiment: Selectivity ratio of EC50 for mGlu8 (unknown origin) expressed in HEK293 cells coexpressing chimeric Gq/i protein assessed as [3H]inositol phosphate accumulation to EC50 for mGlu4 (unknown origin) expressed in HEK293 cells coexpressing chimeric Gq/i protein assessed as [3H]inositol phosphate accumulation; type: cell-based
Method in brief: (§2)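 Ratio of mGlu8 EC50 to mGlu4 EC50, both from the same functional assay. Both receptors were co-expressed in HEK293 cells with chimeric G-protein and EAAT3 and read by 3H-IP accumulation or by Fluo-4 Ca2+ release.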

[8] = organism: Homo sapiens; experiment: Selectivity ratio of EC50 for mGlu8 (unknown origin) expressed in HEK293 cells coexpressing chimeric Gq/i protein assessed as increase in intracellular calcium accumulation to EC50 for mGlu4 (unknown origin) expressed in HEK293 cells coexpressing chimeric Gq/i protein assessed as increase in intracellular calcium accumulation; type: cell-based; method in brief: as §2
[9] = target: T4, Metabotropic glutamate receptor 7; experiment: Agonist activity at mGlu7 (unknown origin) expressed in HEK293 cells coexpressing chimeric Gq/i protein assessed as [3H]inositol phosphate accumulation after 30 mins by scintillation and luminescence counting method; type: functional, cell-based; method in brief: as §1
[10] = target: T4, Metabotropic glutamate receptor 7; experiment: Agonist activity at mGlu7 (unknown origin) expressed in HEK293 cells coexpressing chimeric Gq/i protein assessed as increase in intracellular calcium accumulation at 300 uM by Fluo-4 AM dye based fluorescence assay; type: functional, cell-based
[11] = target: T3, Metabotropic glutamate receptor 4; experiment: Agonist activity at mGlu4 (unknown origin) expressed in HEK293 cells coexpressing chimeric Gq/i protein assessed as increase in intracellular calcium accumulation at 300 uM by Fluo-4 AM dye based fluorescence assay; type: functional, cell-based
[12] = target: T1, Metabotropic glutamate receptor 8; experiment: Agonist activity at mGlu8 (unknown origin) expressed in HEK293 cells coexpressing chimeric Gq/i protein assessed as increase in intracellular calcium accumulation at 300 uM by Fluo-4 AM dye based fluorescence assay; type: functional, cell-based
[13] = target: T3, Metabotropic glutamate receptor 4; experiment: Agonist activity at mGlu4 (unknown origin) expressed in HEK293 cells coexpressing chimeric Gq/i protein assessed as [3H]inositol phosphate accumulation after 30 mins at 100 uM by scintillation and luminescence counting method; type: functional, cell-based; method in brief: as §1
[14] = organism: Homo sapiens; experiment: Selectivity ratio of EC50 for mGlu8 (unknown origin) expressed in HEK293 cells coexpressing chimeric Gq/i protein assessed as [3H]inositol phosphate accumulation to EC50 for mGlu4 (unknown origin) expressed in HEK293 cells coexpressing chimeric Gq/i protein assessed as increase in intracellular calcium accumulation; type: cell-based

T4 sequence (Q14831 whole entry): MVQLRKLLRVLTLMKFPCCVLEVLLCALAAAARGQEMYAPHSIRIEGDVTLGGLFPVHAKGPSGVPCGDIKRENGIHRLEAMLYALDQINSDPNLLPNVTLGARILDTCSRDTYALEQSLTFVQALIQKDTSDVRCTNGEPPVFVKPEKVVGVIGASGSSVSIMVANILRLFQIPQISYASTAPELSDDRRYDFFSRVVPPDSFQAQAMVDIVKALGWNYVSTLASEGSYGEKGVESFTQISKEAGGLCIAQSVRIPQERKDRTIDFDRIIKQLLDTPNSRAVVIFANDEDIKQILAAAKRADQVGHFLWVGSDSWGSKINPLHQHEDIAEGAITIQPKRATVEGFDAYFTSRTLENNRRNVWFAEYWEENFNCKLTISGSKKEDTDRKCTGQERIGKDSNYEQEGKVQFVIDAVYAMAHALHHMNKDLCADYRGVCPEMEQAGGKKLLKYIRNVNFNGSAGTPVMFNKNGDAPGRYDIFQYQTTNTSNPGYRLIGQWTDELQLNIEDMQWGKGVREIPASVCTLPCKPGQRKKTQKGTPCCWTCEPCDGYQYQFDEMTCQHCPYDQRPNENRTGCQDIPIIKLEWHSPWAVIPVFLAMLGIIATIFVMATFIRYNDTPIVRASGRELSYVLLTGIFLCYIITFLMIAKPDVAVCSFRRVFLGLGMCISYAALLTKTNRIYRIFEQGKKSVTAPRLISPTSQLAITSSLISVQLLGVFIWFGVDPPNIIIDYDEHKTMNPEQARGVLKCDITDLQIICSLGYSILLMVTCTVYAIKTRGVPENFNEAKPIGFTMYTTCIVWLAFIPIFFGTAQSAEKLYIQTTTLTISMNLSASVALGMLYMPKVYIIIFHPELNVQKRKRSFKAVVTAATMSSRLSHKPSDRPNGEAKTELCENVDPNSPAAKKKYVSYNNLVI
T1 sequence (O00222 whole entry): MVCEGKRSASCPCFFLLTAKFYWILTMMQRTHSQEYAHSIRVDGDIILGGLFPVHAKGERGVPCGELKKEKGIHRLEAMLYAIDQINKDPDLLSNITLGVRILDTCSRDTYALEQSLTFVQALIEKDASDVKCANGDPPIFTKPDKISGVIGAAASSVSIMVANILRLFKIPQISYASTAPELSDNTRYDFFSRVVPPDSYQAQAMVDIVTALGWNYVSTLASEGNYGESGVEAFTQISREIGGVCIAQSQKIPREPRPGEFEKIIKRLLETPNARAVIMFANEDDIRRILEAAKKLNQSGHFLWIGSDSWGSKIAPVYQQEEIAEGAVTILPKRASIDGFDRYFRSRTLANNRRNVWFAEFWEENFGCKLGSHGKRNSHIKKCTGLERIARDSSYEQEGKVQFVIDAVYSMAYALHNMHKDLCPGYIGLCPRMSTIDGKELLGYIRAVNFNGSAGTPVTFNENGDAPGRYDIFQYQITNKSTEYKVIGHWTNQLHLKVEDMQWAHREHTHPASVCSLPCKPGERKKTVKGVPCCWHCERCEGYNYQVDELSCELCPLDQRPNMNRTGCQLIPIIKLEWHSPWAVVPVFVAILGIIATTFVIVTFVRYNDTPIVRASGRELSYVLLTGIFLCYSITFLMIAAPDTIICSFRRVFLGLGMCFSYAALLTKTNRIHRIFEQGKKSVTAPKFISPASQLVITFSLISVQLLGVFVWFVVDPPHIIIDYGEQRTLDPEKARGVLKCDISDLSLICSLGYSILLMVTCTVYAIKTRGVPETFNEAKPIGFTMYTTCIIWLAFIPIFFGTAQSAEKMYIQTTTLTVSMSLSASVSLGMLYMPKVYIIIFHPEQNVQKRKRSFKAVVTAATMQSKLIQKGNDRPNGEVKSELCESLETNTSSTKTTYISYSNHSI
T3 sequence (Q14833 whole entry): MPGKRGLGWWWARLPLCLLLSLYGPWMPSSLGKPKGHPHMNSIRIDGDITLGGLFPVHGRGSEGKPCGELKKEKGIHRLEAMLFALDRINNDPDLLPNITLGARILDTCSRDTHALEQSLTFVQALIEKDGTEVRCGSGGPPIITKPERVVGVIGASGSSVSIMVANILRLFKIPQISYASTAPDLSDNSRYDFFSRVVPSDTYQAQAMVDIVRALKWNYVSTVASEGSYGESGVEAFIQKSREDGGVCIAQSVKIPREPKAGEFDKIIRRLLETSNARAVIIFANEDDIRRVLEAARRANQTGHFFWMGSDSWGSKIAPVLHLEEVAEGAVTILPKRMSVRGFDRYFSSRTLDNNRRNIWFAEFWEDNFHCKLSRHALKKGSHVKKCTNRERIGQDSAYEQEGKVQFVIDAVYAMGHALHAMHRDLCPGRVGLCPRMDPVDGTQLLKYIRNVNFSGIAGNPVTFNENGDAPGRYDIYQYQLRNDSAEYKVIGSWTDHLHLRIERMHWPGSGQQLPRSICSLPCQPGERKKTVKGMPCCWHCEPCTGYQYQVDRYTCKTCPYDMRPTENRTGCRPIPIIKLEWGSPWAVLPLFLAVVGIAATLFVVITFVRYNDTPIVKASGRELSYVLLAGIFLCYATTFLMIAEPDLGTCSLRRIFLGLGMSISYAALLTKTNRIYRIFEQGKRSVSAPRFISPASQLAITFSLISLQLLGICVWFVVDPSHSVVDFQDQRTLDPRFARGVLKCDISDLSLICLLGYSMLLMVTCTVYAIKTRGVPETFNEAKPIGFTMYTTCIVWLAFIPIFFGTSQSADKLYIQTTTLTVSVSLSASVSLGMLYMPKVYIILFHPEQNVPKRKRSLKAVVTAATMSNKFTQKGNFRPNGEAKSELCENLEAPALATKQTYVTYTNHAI
T2 sequence (O15303 whole entry): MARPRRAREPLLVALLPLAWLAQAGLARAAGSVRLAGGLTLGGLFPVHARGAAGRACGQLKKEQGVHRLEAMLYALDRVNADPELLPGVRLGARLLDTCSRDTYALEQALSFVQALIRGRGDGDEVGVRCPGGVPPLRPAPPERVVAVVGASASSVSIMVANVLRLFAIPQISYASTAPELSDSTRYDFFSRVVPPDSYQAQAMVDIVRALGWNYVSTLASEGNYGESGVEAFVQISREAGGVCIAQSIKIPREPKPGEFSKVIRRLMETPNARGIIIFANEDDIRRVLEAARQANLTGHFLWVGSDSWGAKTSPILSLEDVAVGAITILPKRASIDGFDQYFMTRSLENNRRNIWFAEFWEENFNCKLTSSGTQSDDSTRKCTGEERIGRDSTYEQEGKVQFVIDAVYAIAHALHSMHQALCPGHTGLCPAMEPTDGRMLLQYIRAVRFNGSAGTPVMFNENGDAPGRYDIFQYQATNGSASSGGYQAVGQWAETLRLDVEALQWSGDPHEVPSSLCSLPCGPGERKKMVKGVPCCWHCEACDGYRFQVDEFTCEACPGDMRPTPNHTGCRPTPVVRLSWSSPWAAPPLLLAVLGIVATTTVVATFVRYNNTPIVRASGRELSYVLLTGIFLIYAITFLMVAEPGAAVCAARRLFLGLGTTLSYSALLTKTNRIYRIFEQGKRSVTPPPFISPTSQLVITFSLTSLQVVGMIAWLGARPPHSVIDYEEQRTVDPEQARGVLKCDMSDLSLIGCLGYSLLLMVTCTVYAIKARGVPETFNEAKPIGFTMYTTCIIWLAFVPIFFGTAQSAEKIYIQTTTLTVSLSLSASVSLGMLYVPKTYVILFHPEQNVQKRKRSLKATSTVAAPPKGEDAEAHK

| Compound | EC50 [1] [µM] | EC50 [3] [µM] | EC50 [4] [µM] | EC50 [5] [µM] | EC50 [6] [µM] | Ratio EC50 [7] | Ratio EC50 [8] | also measured |
| --- | --- | --- | --- | --- | --- | --- | --- | --- |
| N[C@@H](CCP(=O)(O)C(O)c1ccc(F)c([N+](=O)[O-])c1)C(=O)O (stereo not given in full) | 1.3 | 0.44 | 0.66 | 4 | > 100 | 2.1 | 1.5 | EC50 [2]: 25 µM |
| N[C@@H](CCP(=O)(O)C(O)c1ccc(C(=O)O)cc1)C(=O)O (stereo not given in full) | 141 |  |  |  |  | 18 |  | EC50 [2]: 31 µM; EC50 [9]: 169 µM |
| N[C@@H](CCP(=O)(O)C(O)c1ccc([N+](=O)[O-])o1)C(=O)O (stereo not given in full) | 0.3 |  |  |  |  | 2.2 |  | EC50 [2]: 6.1 µM; EC50 [9]: 1970 µM |
| N[C@@H](CCP(=O)(O)C(O)c1ccc(N2CCOCC2)c([N+](=O)[O-])c1)C(=O)O (stereo not given in full) | > 100 |  |  | > 100 | > 100 |  |  |  |
| Nc1ncc(C(O)P(=O)(O)CC[C@H](N)C(=O)O)s1 (stereo not given in full) |  | 15 | 28 | > 100 |  |  | 1.9 | Activity [10]: inactive |
| N[C@@H](CCP(=O)(O)C(O)c1ccc(Cl)c([N+](=O)[O-])c1)C(=O)O (stereo not given in full) | 2.5 | 4.7 | 4.9 | 18 | > 100 | 1.2 | 1 |  |
| N[C@@]1(C(=O)O)C[C@H](C(=O)O)[C@H](C(=O)O)C1 | 5.1 |  |  |  |  | 3 |  | EC50 [2]: 11 µM; EC50 [9]: 280 µM |
| N[C@H](C(=O)O)c1ccc(C(=O)O)c(C(=O)O)c1 | 0.023 | 3.2 | 0.044 | 3.2 to 6.2 | 30 to 100 | 0.012 | 0.014 |  |
| N[C@@H](CCCP(=O)(O)C(O)c1ccc(OCC(=O)O)cc1)C(=O)O (stereo not given in full) |  |  |  |  |  |  |  | Activity [11]: inactive; Activity [12]: inactive |
| N[C@@H](CCP(=O)(O)CCC(=O)O)C(=O)O | 7.8 | 5.94 | 6.5 | 6.7 | 89 | 1.2 | 1.1 | EC50 [2]: 31 µM |
| N[C@@H](CCP(=O)(O)C(O)c1ccc([N+](=O)[O-])s1)C(=O)O (stereo not given in full) | 1.9 |  |  | 4.2 | > 100 | 3.9 |  |  |
| N[C@@H](CCP(=O)(O)C(O)c1ccc([N+](=O)[O-])c(C(F)(F)F)c1)C(=O)O (stereo not given in full) | 0.98 |  |  | 2.9 | > 100 | 2.4 |  |  |
| N[C@@H](CCP(=O)(O)Cc1ccc(O)c([N+](=O)[O-])c1)C(=O)O |  | 24 | 277 | > 100 | > 100 |  | 11 |  |
| N[C@@H](CCP(=O)(O)O)C(=O)O |  |  |  | 1 | 249 | 2.5 | 2.2 | EC50 [2]: 2.4 µM; EC50 [9]: 337 µM |
| N[C@@H](CCP(=O)(O)C(O)c1ccccc1C(=O)O)C(=O)O (stereo not given in full) |  |  |  |  |  |  |  | Activity [13]: inactive |
| COc1cc(C(N)P(=O)(O)CC[C@H](N)C(=O)O)cc([N+](=O)[O-])c1O (stereo not given in full) |  | 11.6 |  | > 100 |  |  | 3 | Activity [10]: inactive |
| COc1cc(C(O)P(=O)(O)CCC[C@H](N)C(=O)O)cc([N+](=O)[O-])c1O (stereo not given in full) |  |  |  |  |  |  |  | Activity [11]: inactive; Activity [12]: inactive |
| N[C@@H](CCP(=O)(O)C(O)c1cccnc1)C(=O)O (stereo not given in full) | 36 | 30 |  |  |  |  |  | Ratio EC50 [14]: 1.2 |
| COc1ccc([C@H](O)P(=O)(O)CC[C@H](N)C(=O)O)cc1[N+](=O)[O-] |  | 1.7 | 2.2 | 3.9 | > 100 |  | 1.3 |  |
| N[C@@H](CCP(=O)(O)C(O)c1cc(O)c(O)c([N+](=O)[O-])c1)C(=O)O (stereo not given in full) | 5.4 | 4.3 | 32.8 | 26 | > 100 | 1.1 | 7.6 |  |
| N[C@@H](CCP(=O)(O)C(O)c1cccc(C(=O)O)c1)C(=O)O (stereo not given in full) | 125 |  |  |  |  | 5.8 |  | EC50 [2]: > 100 µM |
| N[C@@H](CCP(=O)(O)C(O)c1c(F)c(F)c(F)c(F)c1F)C(=O)O (stereo not given in full) | 18.5 | 5.6 | 7.6 | 30 | > 100 | 3.7 | 1.4 |  |
| N[C@@H](CCP(=O)(O)[C@@H](O)c1ccc(O)c([N+](=O)[O-])c1)C(=O)O |  | 4.5 | 39.8 | 68.4 | 295 |  | 8.5 |  |
| N[C@@H](CCP(=O)(O)[C@H](O)c1ccc(O)c([N+](=O)[O-])c1)C(=O)O |  | 0.5 | 31.4 | 3.6 | 62 |  | 61 |  |
| N[C@@H](CCP(=O)(O)C(O)c1ccc([N+](=O)[O-])cc1)C(=O)O (stereo not given in full) | 0.53 | 0.64 | 0.49 | 4.6 | > 100 | 1.4 | 0.8 |  |
| N[C@@H](CCP(=O)(O)C(O)c1cc(F)c(O)c([N+](=O)[O-])c1)C(=O)O (stereo not given in full) |  | 1.95 | 23.4 | 1.07 | 51.2 |  | 12 |  |
| N[C@@H](CCP(=O)(O)C(O)c1ccc(C(F)(F)F)c([N+](=O)[O-])c1)C(=O)O (stereo not given in full) |  | 0.44 | 1.54 | 11.9 | > 100 |  | 3.5 | EC50 [2]: 5.7 µM |
| N[C@@H](CCP(=O)(O)Cc1cccc([N+](=O)[O-])c1)C(=O)O |  |  |  | 3.2 | > 100 | 5.4 | 2.5 |  |
